Laboratory results as given in ChEMBL document CHEMBL1268855 (J Nat Prod, 2010).
The source made the active and inactive calls. The rule behind the calls is not given here.

Key:
Neuraminidase [1] = molecular target: T1, Neuraminidase (Influenza A virus, UniProt B4URF0); experiment: Inhibition of Influenza A virus (A/Sw/Kor/CAH1/04 (H1N1) KCTC 11165BP neuraminidase after 30 mins by spectrofluorimetric analysis
Neuraminidase [2] = molecular target: T1, Neuraminidase; experiment: Inhibition of Influenza A virus (A/chicken/Korea/01310/2001 (H9N2)) neuraminidase after 30 mins by spectrofluorimetric analysis
Influenza A virus [3] = experiment: Antiviral activity against influenza A virus A/PR/8/34(H1N1) infected in MDCK cells assessed as protection against virus-induced cytopathic effect after 3 to 4 days by neutral red dye assay; format: functional
Procedure, shortened: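 Near-confluent MDCK monolayers (1 × 10^5 cells/well) inoculated with virus for 1 h, then medium replaced with DMEM containing 10 µg/mL trypsin plus compounds at several concentrations. Incubated 3-4 days at 37 °C, 5% CO2.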

MDCK = experiment: Cytotoxicity against MDCK cells at 97.56 uM after 48 hrs by neutral red dye assay; format: cell-based, Canis lupus familiaris; settings: dog
Influenza A virus [4] = experiment: Antiviral activity against influenza A virus A/PR/8/34(H1N1) infected in MDCK cells at 3.18 uM after 24 hrs by immunofluorescence assay; format: functional, organism-based
Procedure, shortened: (§1)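 MDCK cells on chamber slides infected with A/PR/8/34 at 1000 TCID50/mL for 2 h in infection medium (DMEM, 0.5% BSA, 1.5 µg/mL trypsin). Then cultured with compound in 5% FBS DMEM for 24 h at 37 °C. Cells fixed in 4% paraformaldehyde, permeabilised, stained with anti-M1 monoclonal antibody, FITC anti-mouse IgG secondary and DAPI. Fluorescence-positive cells counted by fluorescence microscopy.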

Influenza A virus [5] = experiment: Antiviral activity against influenza A virus A/PR/8/34(H1N1) infected in MDCK cells at 15.92 uM after 24 hrs by immunofluorescence assay; format: functional, organism-based; procedure, shortened: as §1

T1 sequence (B4URF0 whole entry): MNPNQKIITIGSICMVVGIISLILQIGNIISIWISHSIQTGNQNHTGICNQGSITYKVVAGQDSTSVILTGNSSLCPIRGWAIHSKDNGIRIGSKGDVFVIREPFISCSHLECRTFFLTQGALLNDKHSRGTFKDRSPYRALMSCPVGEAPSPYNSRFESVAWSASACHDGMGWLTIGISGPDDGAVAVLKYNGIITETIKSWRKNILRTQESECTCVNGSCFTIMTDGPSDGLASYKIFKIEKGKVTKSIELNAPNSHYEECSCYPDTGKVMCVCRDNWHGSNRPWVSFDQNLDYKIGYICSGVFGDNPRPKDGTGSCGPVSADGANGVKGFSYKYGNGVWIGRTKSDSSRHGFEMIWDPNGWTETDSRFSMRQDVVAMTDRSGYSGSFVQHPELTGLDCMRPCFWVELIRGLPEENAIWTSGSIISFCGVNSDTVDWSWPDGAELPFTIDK

Row | SMILES | IC50 (Neuraminidase [1]) [µM] | IC50 (Neuraminidase [2]) [µM] | further results
1 | COc1c(C)c(O)c(C)c2oc(-c3ccccc3)cc(=O)c12 | 414 | 363 | –
2 | COc1cc(O)c(C)c(O)c1C(=O)/C=C/c1ccccc1 | – | – | CC50 (Influenza A virus [3]): 135 µM
3 | COc1c(C)c(O)c(C)c2c1C(=O)C[C@@](O)(c1ccccc1)O2 | 283 | 285 | –
4 | CCOC(=O)C1=C[C@@H](OC(CC)CC)[C@H](NC(C)=O)[C@@H](N)C1 [OSELTAMIVIR] | – | – | Activity (MDCK): 7%
5 | COc1c(C)c(O)c(C)c(O)c1C(=O)/C=C/c1ccc(O)cc1 | – | – | Activity (Influenza A virus [4]): Active; CC50 (Influenza A virus [3]): > 120 µM; Activity (Influenza A virus [5]): Active
6 | COc1cc(O)c(C)c2c1C(=O)C[C@@H](c1ccccc1)O2 | > 500 | > 500 | –
7 | COc1c(C)c(O)c(C)c(O)c1C(=O)/C=C/c1ccccc1O | – | – | CC50 (Influenza A virus [3]): > 120 µM
8 | COc1c(C)c(O)c(C)c(O)c1C(=O)/C=C/c1ccccc1 | – | – | CC50 (Influenza A virus [3]): 78.4 µM
9 | COc1c(C)c(O)c(C)c2occ(-c3ccccc3)c(=O)c12 | 431 | 391 | –
10 | Cc1c(O)c(C)c2c(c1O)C(=O)[C@H](O)[C@@H](c1ccccc1)O2 | 375 | 368 | –
11 | COc1c(C)c2c(c(O)c1C=O)C(=O)C[C@@H](c1ccccc1)O2 | 269 | 256 | –
12 | Cc1c(O)cc(O)c2c1O[C@H](c1ccccc1)CC2=O | > 500 | > 500 | –
13 | COc1c(C)c(O)c2c(c1C=O)O[C@H](c1ccccc1)CC2=O | 290 | 299 | –
14 | COc1c(C)c(O)c2c(c1C)O[C@H](c1ccccc1)CC2=O | > 500 | > 500 | –
15 | Cc1c(O)c(C)c2c(c1O)C(=O)C[C@@H](c1ccccc1)O2 [DEMETHOXYMATTEUCINOL] | 334 | 319 | –
